Measured values from PMC2916699 (Journal of molecular biology, 2009).
Like-named read-outs stand apart in the source and are kept apart here. Where a SMILES comes first, the peptide text is derived from it. The star is where a group is joined. Dansyl = CN(C)c1cccc2c(S(=O)(=O)*)cccc12

How the values were obtained:
[1] = molecular target: T1, protein farnesyltransferase (FTase) (Rattus norvegicus, UniProt Q02293+Q04631); assay: Steady state continuous dansyl fluorescence assay, kcat/Km peptide; assay type: biochemical; settings: multiple-turnover substrates, 25 °C; for kcat/KM^peptide: targeted library, dansyl fluorescence; for kcat/Km: initial library, 10 μM FPP, 0.4–10 μM dansylated peptide, 25–300 nM FTase, 50 mM HEPPSO pH 7.8, 5 mM TCEP, 5 mM MgCl2, 10 μM ZnCl
Outline: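 Dansyl-TKCxxx peptides (0.4–10 μM) with saturating FPP 10 μM, 50 mM HEPPSO pH 7.8, 5 mM TCEP, 5 mM MgCl2, 10 μM ZnCl, 25 °C. FTase (25–300 nM) started the reaction. Dansyl fluorescence (ex 340, em 520 nm) followed to endpoint (~2–6 h). Rates converted to product using endpoint fluorescence. kcat/Km from linear or Michaelis–Menten fit of V/[E] versus peptide.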

[2] = molecular target: FTase·I2 complex (Rattus norvegicus, UniProt Q02293+Q04631); assay: Peptide binding affinity by fluorescence anisotropy
[3] = molecular target: T1, protein farnesyltransferase (FTase); assay type: biochemical; settings: single-turnover only (STO) peptides, initial library, 0.4–0.8 μM FTase, 50–100 μM dansylated peptide, 0.1–0.2 μM FPP, 50 mM HEPPSO pH 7.8, 5 mM MgCl2, 2 mM TCEP, 25 °C
Outline: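 Stopped-flow, pre-mix levels: FTase (0.8–1.6 μM) with FPP (0.2–0.4 μM) in HEPPSO pH 7.8, MgCl2, TCEP, plus a phosphate mop (PNPase 0.5 units mL−1, 15 mM 7-methylguanosine). This is mixed 1:1 with dansylated peptide (100 or 200 μM) containing MDCC-labelled A197C PBP (5–10 μM), inorganic pyrophosphatase and the mop. Emission is followed at 450 nm, and a single-exponential fit gives kfarn.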

Compound: CTVS
- kcat/KM^peptide [1]: 5800 ± 1200 M⁻¹ s⁻¹

Compound: CSLH
- kcat/KM^peptide [1]: 210 ± 10 M⁻¹ s⁻¹

Compound: CC[C@H](C)[C@H](NC(=O)[C@H](CO)NC(=O)[C@H](CS)NC(=O)[C@H](CCCCN)NC(=O)[C@@H](NS(=O)(=O)c1cccc2c(N(C)C)cccc12)[C@@H](C)O)C(=O)N[C@@H](CCSC)C(=O)O [CSIM] (Dansyl-TKCSIM-OH)
- Kd [2]: 6 ± 2 nM

Compound: CVLQ
- kcat/Km [1]: 780 ± 30 M⁻¹ s⁻¹

Compound: CQTA
- kcat/Km [1]: 530 ± 20 M⁻¹ s⁻¹

Compound: CSLA
- kcat/KM^peptide [1]: 2500 ± 300 M⁻¹ s⁻¹

Compound: CFTN
- kcat/KM^peptide [1]: 970 ± 70 M⁻¹ s⁻¹

Compound: CFVN
- kcat/KM^peptide [1]: 2100 ± 700 M⁻¹ s⁻¹

Compound: CHVM
- kcat/KM^peptide [1]: 10000 ± 8000 M⁻¹ s⁻¹

Compound: CGIA
- kcat/Km [1]: 160 ± 50 M⁻¹ s⁻¹

Compound: CALV
- kcat/KM^peptide [1]: 100 ± 20 M⁻¹ s⁻¹

Compound: CEIQ
- kcat/KM^peptide [1]: 3100 ± 600 M⁻¹ s⁻¹

Compound: CHLM
- kcat/KM^peptide [1]: 2000 ± 300 M⁻¹ s⁻¹

Compound: CYIS
- kcat/KM^peptide [1]: 12000 ± 5000 M⁻¹ s⁻¹

Compound: CFPS
- kcat/KM^peptide [1]: 4700 ± 500 M⁻¹ s⁻¹

Compound: CHVQ
- kcat/KM^peptide [1]: 4500 ± 800 M⁻¹ s⁻¹

Compound: CVSS
- kfarn [3]: 0.097 ± 0.009 s⁻¹

Compound: CSVQ
- kcat/Km [1]: 1200 ± 400 M⁻¹ s⁻¹

Compound: CNLK
- kcat/KM^peptide [1]: 6300 ± 1600 M⁻¹ s⁻¹

Compound: CHIM
- kcat/KM^peptide [1]: 3300 ± 400 M⁻¹ s⁻¹

Compound: TKCYSN
- kfarn [3]: 0.0025 ± 0.0002 s⁻¹
- kfarn ([3]; listed as TKCYSN): 0.0025 s⁻¹

Compound: CGLF
- kcat/Km [1]: 450 ± 60 M⁻¹ s⁻¹

Compound: CVHF
- kcat/KM^peptide [1]: 460 ± 40 M⁻¹ s⁻¹

Compound: CGLY
- kcat/Km [1]: 1000 ± 100 M⁻¹ s⁻¹

Compound: CALQ
- kcat/KM^peptide [1]: 12000 ± 2000 M⁻¹ s⁻¹

Compound: CHIQ
- kcat/KM^peptide [1]: 2200 ± 600 M⁻¹ s⁻¹

Compound: CAKS
- kfarn [3]: 2.3 ± 0.2 s⁻¹

Compound: CLLV
- kcat/KM^peptide [1]: 100 ± 60 M⁻¹ s⁻¹

Compound: CNLM
- kcat/Km [1]: 1000 ± 300 M⁻¹ s⁻¹

Compound: CGVV
- kcat/KM^peptide [1]: 90 ± 30 M⁻¹ s⁻¹

Compound: CSEA
- kfarn [3]: 0.020 ± 0.002 s⁻¹

Compound: CPLG
- kfarn [3]: 0.019 ± 0.001 s⁻¹

Compound: CTVF
- kcat/Km [1]: 1300 ± 100 M⁻¹ s⁻¹

Compound: CDVK
- kcat/KM^peptide [1]: 3600 ± 800 M⁻¹ s⁻¹

Compound: CC[C@H](C)[C@H](NC(=O)[C@H](CS)NC(=O)[C@H](CCCCN)NC(=O)[C@@H](NS(=O)(=O)c1cccc2c(N(C)C)cccc12)[C@@H](C)O)C(=O)N[C@H](C(=O)N[C@@H](C)C(=O)O)C(C)C [CIVA] (Dansyl-TKCIVA-OH)
- Kd [2]: 5 ± 2 nM

Compound: CLML
- kcat/Km [1]: 150 ± 20 M⁻¹ s⁻¹

Compound: CYLA
- kcat/KM^peptide [1]: 4700 ± 300 M⁻¹ s⁻¹

Compound: CAVL
- kfarn [3]: 0.91 ± 0.09 s⁻¹

Compound: CHLS
- kcat/KM^peptide [1]: 460 ± 20 M⁻¹ s⁻¹

Compound: CTIV
- kcat/KM^peptide [1]: 7200 ± 800 M⁻¹ s⁻¹

Compound: CVQM
- kcat/Km [1]: 270 ± 30 M⁻¹ s⁻¹

Compound: CKIV
- kcat/KM^peptide [1]: 870 ± 70 M⁻¹ s⁻¹

Compound: CVLL
- kfarn [3]: 0.83 ± 0.08 s⁻¹
